Reference: ChEMBL document CHEMBL3132834, “Synthesis and biological activity of NOSH-naproxen (AVT-219) and NOSH-sulindac (AVT-18A) as potent anti-inflammatory agents with chemotherapeutic potential” (Medchemcomm, 2013)

Key:
HT-29 [1] = assay: Cytotoxicity against human HT-29 cells assessed as growth inhibition after 24 hrs by MTT assay; type: functional, cell-based; settings: for IC50: HT-29, 24 h
In short: (§1)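 Cells grown in 10% FCS medium: HT-29 in McCoy 5A; MCF-7 and BxPC-3 in DMEM. 50,000 cells/well exposed to a range of concentrations for 24 h. MTT added for 2 h at 37°C, formazan dissolved in 10% SDS/0.01 M HCl, A570 read. IC₅₀ from cell numbers; mean ± S.E.M. of 5–7 experiments in triplicate. Ratios are parent IC₅₀ over hybrid IC₅₀.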

[2] = (§2) Cytotoxicity against human BxPC3 cells assessed as growth inhibition after 24 hrs by MTT assay; type: functional, cell-based; settings: BXPC-3, 24 h; in short: as §1
MCF7 = assay: Cytotoxicity against human MCF7 cells assessed as growth inhibition after 24 hrs by MTT assay; type: functional, cell-based; settings: for IC50: MCF7, 24 h; in short: as §1
BXPC-3 [3] = assay: as §2; type: functional, cell-based; in short: as §1
[4] = Selectivity ratio of IC50 for human MCF7 cells to IC50 for human IMR90 cells; type: ADME, cell-based, IMR-90; settings: MCF7 cells versus IMR90 cells, read-out: Ratio IC50
[5] = Cytotoxicity against human IMR90 cells assessed as growth inhibition after 24 hrs by MTT assay; type: cell-based; settings: IMR-90, 24 h
In short: (§3)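 Normal human cells: IMR-90 lung fibroblasts in EMEM with 10% heat-inactivated FCS and 2 mmol/L L-glutamine; primary pancreatic epithelial ACBRI 515 in serum-free medium with attachment factor; HMEpC in mammary epithelial growth medium. Exposed to a range of concentrations for 24 h; IC₅₀ from cell numbers. Mean ± SEM of 3 experiments in duplicate.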

Rattus norvegicus [6] = assay: Antiinflammatory activity in carrageenan-induced Wistar rat model assessed as inhibition of PGE2 level at 467 mg/kg through gavage administered 1 hr prior to carrageenan-challenge measured after 4 hrs (reference value: 95 +/- 7 pg/mL); type: functional
HT-29 [7] = assay: Cell cycle arrest in human HT-29 cells assessed as accumulation at G0/G1 phase at IC50 concentration after 24 hrs by propidium iodide staining-based flow cytometric analysis (reference value: 40.9 +/- 3.1%); type: functional
HT-29 [8] = assay: Induction of human HT-29 cells assessed as assessed as early apoptotic cells at IC50 concentration after 24 hrs by propidium iodide staining-based flow cytometric analysis; type: functional
[9] = Selectivity ratio of IC50 for human BxPC3 cells to IC50 for human IMR90 cells; type: ADME, cell-based, IMR-90; settings: BxPC3 cells versus IMR90 cells, read-out: Ratio IC50
[10] = Selectivity ratio of IC50 for human BxPC3 cells to IC50 for human ACBRI 515 cells; type: ADME, cell-based, BXPC-3; settings: BxPC3 cells versus ACBRI 515 cells, read-out: Ratio IC50
HT-29 [11] = assay: Cell cycle arrest in human HT-29 cells assessed as accumulation at sub G2/M phase at IC50 concentration after 24 hrs by propidium iodide staining-based flow cytometric analysis (reference value: 27.7 +/- 42%); type: functional
Jurkat [12] = assay: Cytotoxicity against human Jurkat cells assessed as growth inhibition after 24 hrs by MTT assay; type: functional, cell-based
In short: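 30,000 cells/well added to serially diluted compounds in V-bottom plates, 24 h at 37°C in 5% CO₂. MTT (1.1 mg/mL) added for 4 h more, formazan dissolved in DMSO, A570 read. IC₅₀ from 5–7 experiments in triplicate; ratio is parent IC₅₀ over hybrid IC₅₀.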

HT-29 [13] = assay: Induction of human HT-29 cells assessed as assessed as early apoptotic cells at IC50 concentration after 6 hrs by propidium iodide staining-based flow cytometric analysis; type: functional
[14] = Cytotoxicity against human ACBRI 515 cells assessed as growth inhibition after 24 hrs by MTT assay; type: cell-based; settings: ACBRI-515, 24 h; in short: as §3
HT-29 [15] = assay: Induction of human HT-29 cells assessed as assessed as early apoptotic cells at IC50 concentration after 12 hrs by propidium iodide staining-based flow cytometric analysis; type: functional
[16] = Selectivity ratio of IC50 for human Jurkat cells to IC50 for human IMR90 cells; type: ADME, cell-based; settings: Jurkat cells versus IMR90 cells, read-out: Ratio IC50
[17] = Cytotoxicity against human HMEpC cells assessed as growth inhibition after 24 hrs by MTT assay; type: cell-based; in short: as §3
Rattus norvegicus [18] = assay: Antiinflammatory activity in Wistar rat assessed as inhibition of carrageenan-induced paw volume at 467 mg/kg through gavage administered 1 hr prior to carrageenan-challenge measured after 4 hrs (reference value: 1.1 +/- 0.1 mL; type: functional
Serum [19] = assay: Prodrug conversion in carrageenan-induced Wistar rat model assessed as sulfide species in serum at 467 mg/kg through gavage administered 1 hr prior to carrageenan-challenge; type: ADME, organism-based; set-up: dose 467 mg/kg; settings: in vivo, po
In short: (§4)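 Blood taken at the end of the carrageenan edema study from gavage-dosed rats (3 per group). Sulfide measured by the methylene blue method: plasma mixed with zinc acetate, trichloroacetic acid, N,N-dimethyl-p-phenylenediamine and FeCl₃ in 7.2M HCl, A670 read after 15 min. Run in duplicate against a NaHS calibration curve (1-250 μM). The read-out is total H₂S + HS⁻ + S²⁻.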

HT-29 [20] = assay: Induction of human HT-29 cells assessed as assessed as early apoptotic cells at IC50 concentration after 3 hrs by propidium iodide staining-based flow cytometric analysis; type: functional
HT-29 [21] = assay: Antiproliferative activity against human HT-29 cells assessed as reduction in PCNA expression at IC50 concentration; type: functional, cell-based; settings: TDE = time-dependent effect
[22] = Selectivity ratio of IC50 for human HT-29 cells to IC50 for human IMR90 cells; type: ADME, cell-based; settings: HT-29 cells versus IMR90 cells, read-out: Ratio IC50
Jurkat [23] = assay: Ratio of sulindac IC50 to compound IC50 for human Jurkat cells after 24 hrs by MTT assay; type: functional
In short: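 Jurkat T cells grown in suspension in RPMI 1640 with 10% FCS. 30,000 cells/well added to serially diluted compounds in V-bottom plates, 24 h at 37°C in 5% CO₂. MTT (1.1 mg/mL) added for 4 h more, formazan dissolved in DMSO, A570 read. IC₅₀ from 5–7 experiments in triplicate; ratio is parent IC₅₀ over hybrid IC₅₀.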

HT-29 [24] = assay: Antiproliferative activity against human HT-29 cells assessed as reduction in PCNA expression at IC50 concentration after 24 hrs; type: functional
HT-29 [25] = assay: Cell cycle arrest in human HT-29 cells assessed as accumulation at S phase at IC50 concentration after 24 hrs by propidium iodide staining-based flow cytometric analysis (reference value: 31.7 +/- 3.7%); type: functional
[26] = Selectivity ratio of IC50 for human MCF7 cells to IC50 for human HMEpC cells; type: ADME, cell-based; settings: MCF7 cells versus HMEpC cells, read-out: Ratio IC50
Rattus norvegicus [27] = assay: Antiinflammatory activity in Wistar rat assessed as inhibition of carrageenan-induced paw volume at 188 mg/kg through gavage administered 1 hr prior to carrageenan-challenge measured after 4 hrs (reference value: 1.1 +/- 0.1 mL); type: functional
Rattus norvegicus [28] = assay: Antiinflammatory activity in carrageenan-induced Wistar rat model assessed as inhibition of PGE2 level at 188 mg/kg through gavage administered 1 hr prior to carrageenan-challenge measured after 4 hrs (reference value: 95 +/- 7 pg/mL); type: functional
HT-29 [29] = assay: Cell cycle arrest in human HT-29 cells assessed as accumulation at sub G2/M phase at IC50 concentration after 24 hrs by propidium iodide staining-based flow cytometric analysis (reference value: 28.7 +/- 2.1%); type: functional
BXPC-3 [30] = assay: Ratio of naproxen IC50 to compound IC50 for human BxPC3 cells after 24 hrs by MTT assay; type: functional
HT-29 [31] = assay: Cell cycle arrest in human HT-29 cells assessed as accumulation at G0/G1 phase at IC50 concentration after 24 hrs by propidium iodide staining-based flow cytometric analysis (reference value: 42.2 +/- 4%); type: functional
Serum [32] = assay: Prodrug conversion in carrageenan-induced Wistar rat model assessed as sulfide species in serum at 188 mg/kg through gavage administered 1 hr prior to carrageenan-challenge; type: ADME, organism-based; set-up: dose 188 mg/kg; settings: in vivo, po; in short: as §4
HT-29 [33] = assay: Cell cycle arrest in human HT-29 cells assessed as accumulation at S phase at IC50 concentration after 24 hrs by propidium iodide staining-based flow cytometric analysis (reference value: 29.2 +/- 3.3%); type: functional
Rattus norvegicus [34] = assay: Antiinflammatory activity in carrageenan-induced Wistar rat model assessed as inhibition of PGE2 level at 200 mg/kg through gavage administered 1 hr prior to carrageenan-challenge measured after 4 hrs (reference value: 95 +/- 7 pg/mL); type: functional
Rattus norvegicus [35] = assay: Antiinflammatory activity in Wistar rat assessed as inhibition of carrageenan-induced paw volume at 200 mg/kg through gavage administered 1 hr prior to carrageenan-challenge measured after 4 hrs (reference value: 1.1 +/- 0.1 mL); type: functional
Serum [36] = assay: Prodrug conversion in carrageenan-induced Wistar rat model assessed as sulfide species in serum at 200 mg/kg through gavage administered 1 hr prior to carrageenan-challenge; type: ADME, organism-based; set-up: dose 200 mg/kg; settings: in vivo, po; in short: as §4

SMILES | IC50 (HT-29 [1]) [µM] | IC50 [2] [µM] | IC50 (MCF7) [µM] | growth inhibition (GI) (BXPC-3 [3]) | selectivity ratio [4] | IC50 [5] [µM] | growth inhibition (GI) (HT-29 [1]) | Activity (HT-29 [8]) [%] | selectivity ratio [9] | selectivity ratio [10] | IC50 (Jurkat [12]) [µM] | growth inhibition (GI) (Jurkat [12]) | Activity (HT-29 [13]) [%] | IC50 [14] [µM] | Activity (HT-29 [15]) [%] | selectivity ratio [16] | IC50 [17] [µM] | growth inhibition (GI) (MCF7) | Activity (HT-29 [20]) [%] | inhibition (HT-29 [21]) | also measured
CC(=O)N[C@H](C(=O)O)C(C)(C)SN=O | 508 |  |  |  |  |  |  |  |  |  |  |  |  |  |  |  |  |  |  |  | 
COc1ccc2cc([C@H](C)C(=O)O)ccc2c1 [NAPROXEN] | 2600 | 2450 | 2380 |  |  |  |  |  |  |  |  |  |  |  |  |  |  |  |  |  | 
CC1=C(CC(=O)Oc2ccc(OC(=O)CCCO[N+](=O)[O-])c(C(=O)Oc3ccc(-c4cc(=S)ss4)cc3)c2)c2cc(F)ccc2/C1=C\c1ccc([S+](C)[O-])cc1 (configuration not stated) | 0.089 | 0.12 | 0.1 | Dose-dependent effect | 70 | 21.7 | Dose-dependent effect | 39.4 | 70 | > 200 | 0.27 | Dose-dependent effect | 10.1 | > 25 | 23.2 | 70 | 15.2 | Dose-dependent effect | 2.8 | tde | Activity (Rattus norvegicus [6]): 29 pg/mg; Activity (HT-29 [7]): 29.6%; Activity (HT-29 [11]): 59.8%; Activity (Rattus norvegicus [18]): 0.21 mL; Stability (Serum [19]): Stable; selectivity ratio [22]: 70; Ratio IC50 (Jurkat [23]): 2500; inhibition (INH) (HT-29 [24]): 50%; Activity (HT-29 [25]): 10.6%; selectivity ratio [26]: 150
C[C@H](C(=O)Oc1ccc(-c2cc(=S)ss2)cc1)c1ccc2cc(OC(=O)CCCO[N+](=O)[O-])ccc2c1 | 0.08 | 0.15 | 0.12 | Dose-dependent effect | 70 | 20 | Dose-dependent effect | 59.2 | 70 | 147 | 0.1 | Dose-dependent effect | 25.3 | 22 | 31.9 | 70 | 13.8 | Dose-dependent effect | 9.2 | tde | Activity (Rattus norvegicus [27]): 0.15 mL; Activity (Rattus norvegicus [28]): 35 pg/mg; Activity (HT-29 [29]): 19.5%; Ratio IC50 (BXPC-3 [30]): 16000; Activity (HT-29 [31]): 58.2%; Stability (Serum [32]): Stable; Activity (HT-29 [33]): 22.3%; selectivity ratio [22]: 70; inhibition (INH) (HT-29 [24]): 50%; selectivity ratio [26]: 115
CC1=C(CC(=O)O)c2cc(F)ccc2/C1=C\c1ccc([S+](C)[O-])cc1 (configuration not stated) | 800 | 980 | 965 |  |  |  |  |  |  |  | 699 |  |  |  |  |  |  |  |  |  | Activity (Rattus norvegicus [34]): 12 pg/mg; Activity (Rattus norvegicus [35]): 0.22 mL; Stability (Serum [36]): Stable
Oc1ccc(-c2cc(=S)ss2)cc1 | 35 |  |  |  |  |  |  |  |  |  |  |  |  |  |  |  |  |  |  |  | 
